In ChEMBL document CHEMBL2086324, “Synthesis and antimalarial activity of new haemanthamine-type derivatives” (Bioorg Med Chem, 2012):

Test system: Plasmodium falciparum
Assay: Antiplasmodial activity against chloroquine-sensitive Plasmodium falciparum F-32 Tanzania assessed as inhibition of parasitemia after 3 days
Assay type: functional, organism-based
Settings: 72 h
Method in brief: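 P. falciparum grown in glucose-enriched RPMI 1640 with 10% human serum, 37 °C. After 24 h the medium was replaced with fresh medium containing compound in DMSO at 0.1, 1 and 10 µg/mL, and incubation continued 48 h. Parasitemia was counted by blood smear per well on day 3 against control. IC50 was read graphically from concentration vs percent inhibition. Chloroquine 0.04 µM served as positive control.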

| IC50 | Compound |
| --- | --- |
| 84.2 µM | OC1c2cc3c(cc2[C@@]24C=C[C@H]5C[C@@H]2N1C[C@H]4O5)OCO3 (stereo partly specified) |
| 8.4 µM | C=CC(=O)O[C@@H]1CN2Cc3cc4c(cc3[C@]13C=C[C@@H](OC)C[C@H]23)OCO4 |
| 1.6 µM | CO[C@@H]1C=C[C@]23c4cc5c(cc4CN([C@H]2C1)[C@H]1O[C@H]13)OCO5 |
| 6.5 µM | CO[C@H]1C[C@@H]2N3Cc4cc5c(cc4[C@@]2([C@H](O)C3)[C@@H](Br)[C@@H]1Br)OCO5 |
| > 100 µM | C=Cc1ccc(C(=O)O[C@@H]2CN3Cc4cc5c(cc4[C@]24C=C[C@@H](OC)C[C@H]34)OCO5)cc1 |
| 72.6 µM | CO[C@H]1C[C@@H]2N3Cc4cc5c(cc4[C@@]2([C@H](O)C3)[C@@H](Br)[C@@H]1O)OCO5 |
| > 100 µM | CCN(C=O)Cc1cc2c(cc1-c1ccc(O)cc1)OCO2 |
| 62.6 µM | CO[C@H]1C[C@@H]2N3Cc4cc5c(cc4[C@@]2([C@H](O)C3)[C@@H](O)[C@@H]1Br)OCO5 |
| 43.3 µM | CO[C@@H]1C=C[C@@]23c4cc5c(cc4CN(C[C@H]2OC(=O)c2ccc(Br)cc2)[C@H]3C1)OCO5 |
| > 100 µM | CC(=O)O[C@@H]1C=C[C@@]23c4cc5c(cc4CN(C[C@H]2OC(C)=O)[C@H]3C1)OCO5 |
| 73.4 µM | CN(C=O)Cc1cc2c(cc1-c1ccc(O)cc1)OCO2 |
| 92.9 µM | C1=C[C@@]23c4cc5c(cc4CN4C[C@H]2O[C@@H]1C[C@H]43)OCO5 [APOHAEMANTHAMINE] |
| 7.1 µM | CO[C@@H]1C=C[C@@]23c4cc5c(cc4C(OC(=O)c4cccnc4)N(C[C@H]2O)[C@H]3C1)OCO5 (stereo partly specified) |
| 3 µM | O=C(O[C@@H]1C=C[C@@]23c4cc5c(cc4CN(C[C@H]2OC(=O)c2ccc(Br)cc2)[C@H]3C1)OCO5)c1ccc(Br)cc1 |
| 75.8 µM | CO[C@@H]1C=C[C@@]23c4cc5c(cc4CN(C[C@H]2OC(C)=O)[C@H]3C1)OCO5 |
| 56.6 µM | CO[C@@H]1C=C[C@@]23c4cc5c(cc4CN(C[C@H]2OC(=O)C(C)C)[C@H]3C1)OCO5 |

| IC50 | Compound |
| --- | --- |
| 0.8 µM | O=C(O[C@@H]1C=C[C@@]23c4cc5c(cc4CN(C[C@H]2OC(=O)c2cccnc2)[C@H]3C1)OCO5)c1cccnc1 |
| 95.5 µM | CO[C@@H]1C=C[C@]23/C(=N/O)CN(Cc4cc5c(cc42)OCO5)[C@H]3C1 |
| > 100 µM | CO[C@@H]1C=C[C@@]23c4cc5c(cc4C[N+]([O-])(C[C@H]2O)[C@H]3C1)OCO5 |
| 13.4 µM | Oc1cc2c(cc1O)[C@@]13C=C[C@@H](O)C[C@@H]1N(C2)C[C@H]3O |
| 73.5 µM | CO[C@@H]1C=C[C@]23C(=O)CN(Cc4cc5c(cc42)OCO5)[C@H]3C1 |
| 5.1 µM | COC(C(=O)O[C@@H]1C=C[C@@]23c4cc5c(cc4CN(C[C@H]2OC(=O)C(OC)c2ccccc2)[C@H]3C1)OCO5)c1ccccc1 (stereo partly specified) |
| 2.9 µM | CO[C@@H]1C=C[C@@]23c4cc5c(cc4C(OC(=O)c4ccc(Br)cc4)N(C[C@H]2OC(=O)c2ccc(Br)cc2)[C@H]3C1)OCO5 (stereo partly specified) |
| 52.3 µM | CO[C@@H]1C=C[C@@]23c4cc5c(cc4C(OC(C)=O)N(C[C@H]2OC(C)=O)[C@H]3C1)OCO5 (stereo partly specified) |
| 52.5 µM | CO[C@@H]1C=C[C@@]23c4cc5c(cc4C(OC(=O)C(C)C)N(C[C@H]2OC(=O)C(C)C)[C@H]3C1)OCO5 (stereo partly specified) |
| 7 µM | CC(C)C(=O)O[C@@H]1C=C[C@@]23c4cc5c(cc4CN(C[C@H]2OC(=O)C(C)C)[C@H]3C1)OCO5 |
| 9.9 µM | CO[C@@H]1CC[C@@]23c4cc5c(cc4CN(C[C@H]2O)[C@H]3C1)OCO5 |
| 76.6 µM | CO[C@@H]1C=C[C@@]2(c3cc4c(cc3C=O)OCO4)C(=O)C=N[C@H]2C1 |
| 51.7 µM | CO[C@@H]1C=C[C@@]23c4cc5c(cc4CN(C[C@H]2OC(=O)c2cccnc2)[C@H]3C1)OCO5 |
| 13.2 µM | O[C@@H]1C=C[C@@]23c4cc5c(cc4CN(C[C@H]2O)[C@H]3C1)OCO5 |
| 72.1 µM | Oc1cc2c(cc1O)[C@@]13C=C[C@@H](O)C[C@@H]1N(C[C@H]3O)C2O (stereo partly specified) |
| 75.5 µM | COC1c2cc3c(cc2[C@@]24C=C[C@@H](OC)C[C@@H]2N1C[C@H]4O)OCO3 (stereo partly specified) |

| Compound | IC50 |
| --- | --- |
| O[C@@H]1C=C[C@]23CCN(Cc4cc5c(cc42)OCO5)[C@H]3C1 [VITTATINE] | 7.3 µM |
| COc1cc2c(cc1O)CN1CC[C@@]23C=CC(O)C[C@H]13 (stereo partly specified) | 91.5 µM |
| CO[C@@H]1C=C[C@@]23c4cc5c(cc4CN(C[C@@H]2O)[C@H]3C1)OCO5 [(+)-HAEMANTHAMINE] | 1.3 µM |
| CO[C@@H]1C=C[C@@]23c4cc5c(cc4[C@@H](O)N(C[C@H]2O)[C@H]3C1)OCO5 [HAEMANTHIDINE] | 1.2 µM |
